Measurements reported in ChEMBL document CHEMBL4308887, “Synthesis and biological evaluation of clovamide analogues with catechol functionality as potent Parkinson's disease agents in vitro and in vivo” (Bioorg Med Chem Lett, 2019).
Active and inactive are the calls of the source. The calls are words filed in the database; no cut-off is given here.

Experiments:
[1] = Activation of PI3K/Akt/mTOR signaling in human SH-SY5Y cells assessed as up regulation of HO-1 expression at 1 uM after 24 hrs by Western blot analysis relative to control; format: cell-based
Summary of the method: (§1)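 HO-1 western blot in SH-SY5Y cells incubated 24 h with 1 at 0.1, 1 or 10 μM, without H₂O₂. Band densitometry expressed as % of control. Mean ± S.E.M. from three independent experiments.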

[2] = Activation of PI3K/Akt/mTOR signaling in human SH-SY5Y cells assessed as up regulation of H2O2-induced HO-1 expression at 10 uM preincubated for 6 hrs followed by H2O2 addition and after 24 hrs in presence of PI3K/Akt/mTOR inhibitor rapamycin by Western blot analysis; format: cell-based
Summary of the method: (§2)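 SH-SY5Y cells preincubated 1 h with one inhibitor: SB203580 10 μM, LY294002 5 μM, U0126 10 μM, SP600125 5 μM or rapamycin 100 nM. Then 1 (10 μM) for 6 h, then 600 μM H₂O₂. HO-1 measured by western blot and densitometry. Mean ± S.E.M., three independent experiments.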

[3] = Activation of PI3K/Akt/mTOR signaling in human SH-SY5Y cells assessed as up regulation of H2O2-induced HO-1 expression at 10 uM preincubated for 6 hrs followed by H2O2 addition and after 24 hrs in presence of p38 MAPK inhibitor SB203580 by Western blot analysis; format: cell-based; summary of the method: as §2
[4] = MRT in Sprague-Dawley rat at 5 mg/kg, iv by LC-MS/MS analysis; format: ADME, organism-based; settings: in vivo
Summary of the method: (§3)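 Male Sprague–Dawley rats dosed with 1 at 5 mg/kg i.v. (vehicle 5% DMSO, 2% F68, 93% saline) or 25 mg/kg p.o. (0.5% methylcellulose with 1% Tween 80). Orbital blood sampled at 0.083–24 h, 12 time points. Plasma PK parameters derived. Mean ± SD, n = 3.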

[5] = Activation of PI3K/Akt/mTOR signaling in human SH-SY5Y cells assessed as up regulation of HO-1 expression after 24 hrs by Western blot analysis; format: cell-based; summary of the method: as §1
[6] = Activation of PI3K/Akt/mTOR signaling in human SH-SY5Y cells assessed as up regulation of HO-1 expression at 10 uM after 24 hrs by Western blot analysis relative to control; format: cell-based; summary of the method: as §1
[7] = test system: SH-SY5Y; assay: Protection against H2O2-induced oxidative stress in human SH-SY5Y cells assessed as reduction in reactive oxygen species level preincubated for 6 hrs followed by H2O2 addition and measured after 24 hrs by DHE dye based inverted microscopic analysis; format: functional, cell-based
[8] = test system: SH-SY5Y; assay: Neuroprotection against H2O2-induced cell death in human SH-SY5Y cells preincubated for 6 hrs followed by H2O2 addition and measured after 24 hrs by MTT assay; format: functional, cell-based
Summary of the method: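 Primary screen at 100 μM, then dose-response. SH-SY5Y cells pretreated, then exposed to 600 μM H₂O₂ (the level chosen from a 100–1000 μM, 24 h viability titration). EC₅₀ is the concentration giving 50% of maximal effect. N-acetyl-L-cysteine served as positive control. DMSO below 0.1%. Mean ± S.E.M. of three experiments.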

[9] = test system: Mus musculus; assay: Anti-parkinson's activity in MPTP-induced C57Bl/6 mouse model of Parkinson's disease assessed as increase in tyrosine hydroxylase expression in substantia nigra at 10 to 20 mg/kg, ig pretreated for 10 days followed by MPTP challenge measured 10 days post MPTP addition by Western blot analysis; format: functional, organism-based
Summary of the method: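 Tissue taken 10 days after MPTP injection from mice dosed orally with 1 (10 or 20 mg/kg). TH in SNpc and striatum by western blot, and by DAB immunostaining. Three of the mice per group analysed. Mean ± S.D., n = 6 mice/group.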

[10] = test system: SH-SY5Y; assay: Protection against H2O2-induced apoptosis in human SH-SY5Y cells assessed as viable cells at 10 uM preincubated for 6 hrs followed by H2O2 addition and measured after 24 hrs by Annexin V-FITC/propidium iodide staining based flow cytometry (reference value: 12.4%); format: functional; settings: read-out: Activity
[11] = Activation of PI3K/Akt/mTOR signaling in human SH-SY5Y cells assessed as up regulation of H2O2-induced HO-1 expression at 1 uM preincubated for 6 hrs followed by H2O2 addition and after 24 hrs by Western blot analysis (reference value: 181.53 +/- 24.67%); format: cell-based
Summary of the method: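 SH-SY5Y cells pretreated 6 h with 1 (1 or 10 μM), then exposed to 600 μM H₂O₂ for 24 h. HO-1 measured by western blot with densitometry and expressed as % of control. Mean ± S.E.M., three independent experiments.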

[12] = AUC (0 to infinity) in Sprague-Dawley rat at 5 mg/kg, iv by LC-MS/MS analysis; format: ADME, organism-based; parameters: dose 5 mg/kg, route intravenous, time infinity; settings: in vivo
Summary of the method: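 Single intravenous 5 mg/kg dose in 5% DMSO + 2% F68 + 93% saline to male Sprague–Dawley rats (n = 3). Orbital blood samples (100-200 μL) were taken at 12 points over 24 h (0.083 to 24 h). AUC0-∞ was derived from the plasma concentration–time curve and given as mean ± SD.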

[13] = test system: Mus musculus; assay: Anti-parkinson's activity in MPTP-induced C57Bl/6 mouse model of Parkinson's disease assessed as restoration of motor ability by measuring increase in time spent on rota-rod at 10 to 20 mg/kg, ig pretreated for 10 days followed by MPTP challenge measured 4 to 72 hrs post MPTP addition for 3 mins by rota rod test; format: functional, organism-based
Summary of the method: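 MPTP-intoxicated mice given 1 orally at 10 or 20 mg/kg. Time retained on a rotating rod recorded 4, 24, 48 and 72 h after MPTP. Mean ± S.D., n = 6 mice/group.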

[14] = test system: Mus musculus; assay: Anti-parkinson's activity in MPTP-induced C57Bl/6 mouse model of Parkinson's disease assessed as increase in SOD activity in substantia nigra administered intragastrically pretreated for 10 days followed by MPTP challenge measured 10 days post MPTP addition by xanthine oxidase method; format: functional, organism-based
Summary of the method: (§4)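 Striatum and SNpc from MPTP-treated mice dosed orally with 1 at 10 or 20 mg/kg. MDA level and SOD activity measured. Mean ± S.D., n = 6 mice/group.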

[15] = Activation of PI3K/Akt/mTOR signaling in human SH-SY5Y cells assessed as increase in mTOR phosphorylation after 5 to 360 mins by Western blot analysis; format: cell-based
Summary of the method: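 SH-SY5Y cells, unstimulated, exposed to 1 for 5, 15, 30, 60, 120, 240 or 360 min. Phospho-AKT and phospho-mTOR measured by western blot, reported as p-AKT/t-AKT and p-mTOR/t-mTOR ratios after densitometry. Mean ± S.E.M. of three independent experiments.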

[16] = Half life in Sprague-Dawley rat at 25 mg/kg, po by LC-MS/MS analysis; format: ADME, organism-based; settings: in vivo; summary of the method: as §3
[17] = test system: Mus musculus; assay: Induction of motor impairment in C57Bl/6 mouse at 10 mg/kg, ig treated for 10 days measured after 4 to 72 hrs for 3 mins by rota rod test; format: organism-based; settings: in vivo, po
[18] = test system: Mus musculus; assay: Anti-parkinson's activity in MPTP-induced C57Bl/6 mouse model of Parkinson's disease assessed as reduction in MDA level in striatum administered intragastrically pretreated for 10 days followed by MPTP challenge measured 10 days post MPTP addition by thiobarbituric acid method; format: functional, organism-based; summary of the method: as §4

SMILES: COC(=O)[C@H](Cc1ccccc1)NC(=O)/C=C/c1ccc(O)c(O)c1 [N-CAFFEOYL-PHENYLALANINE METHYL ESTER]
- Activity [1]: 155%
- Activity [2]: inactive
- Activity [3]: Active
- MRT [4]: 1.45 h
- Activity [5]: Dose-dependent effect
- Activity [6]: 206%
- Activity [7]: Dose-dependent effect
- EC50 [8]: 4.26 µM
- Activity [9]: Active
- viability at 10 µM [10]: 89.8%
- Activity [11]: 274%
- AUC(0-inf) [12]: 3270 ng·h/mL
- Activity [13]: Active
- Activity [14]: Dose-dependent effect
- Activity [15]: Active
- half-life [16]: 2.7 h
- Activity [17]: Non-Toxic
- Activity [18]: Dose-dependent effect
